ChEMBL document CHEMBL2157904, “Identification of a novel Smoothened antagonist that potently suppresses Hedgehog signaling” (Bioorg Med Chem, 2012)
pIC50: −log10 of the molar value. The source made the active and inactive calls. The calls are words filed in the database; no cut-off is given here.

How the values were obtained:
[1] = Antiproliferative activity against Shh-stimulated C57BL/6 mouse granule cell precursor after 48 hrs by [3H]thymidine incorporation assay; assay type: functional
Procedure, shortened: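 Primary cerebellar granule cell precursors taken from 7-day postnatal C57BL/6 mice. Treated 48 h with Shh plus compound at increasing concentrations, then [3H]-thymidine added for 16 h and incorporation measured. Curve-fit IC50, mean ± SEM, n = 3.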

[2] = system: U2OS; assay: Antagonist activity at chimeric Smo 633 mutant expressed in U2OS cells coexpressing beta arrestin2-GFP assessed as inhibition of intracellular beta arrestin2-GFP aggregate formation at 5 uM after 6 hrs by confocal microscopy; assay type: functional, cell-based; details: Homo sapiens
Procedure, shortened: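 Cells exposed to compound at 5 µM for 6 hours. Confocal imaging scored loss of intracellular βarr2-GFP vesicular aggregates.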

[3] = biological target: Vasopressin V2 receptor (Homo sapiens) (UniProt P30518); assay: Antagonist activity at V2R expressed in U2OS cells coexpressing beta arrestin2-GFP assessed as inhibition of D-arginine vasopressin-induced intracellular beta arrestin2-GFP aggregate formation at 5 uM preincubated for 1 hr before agonist treatment measured after 6 hrs of agonist treatment by confocal microscopy; assay type: functional, cell-based
Vasopressin V2 receptor (Homo sapiens), sequence (P30518 whole entry): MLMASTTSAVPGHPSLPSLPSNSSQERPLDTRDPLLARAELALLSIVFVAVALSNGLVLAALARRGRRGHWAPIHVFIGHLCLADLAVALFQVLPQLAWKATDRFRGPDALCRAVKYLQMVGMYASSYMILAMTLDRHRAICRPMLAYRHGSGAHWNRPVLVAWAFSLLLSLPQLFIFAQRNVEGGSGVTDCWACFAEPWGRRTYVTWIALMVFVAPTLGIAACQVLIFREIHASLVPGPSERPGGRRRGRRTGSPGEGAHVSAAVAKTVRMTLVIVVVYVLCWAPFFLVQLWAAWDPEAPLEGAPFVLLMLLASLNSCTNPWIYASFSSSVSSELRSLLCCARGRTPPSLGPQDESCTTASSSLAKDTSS

[4] = system: Mus musculus; assay: Inhibition of hair regrowth in eight week old C57BL/6 mouse at 0.5 mM topically administered daily on shaved and Nair depilated surface for 2 weeks; assay type: functional, organism-based
Procedure, shortened: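 Female C57BL/6 mice aged eight weeks, in telogen, with dorsal skin shaved and then depilated with Nair for 2 min and rinsed. Compound at 0.5 mM in 95% acetone/5% DMSO, 30 µl applied topically to the depilated area daily for two weeks. Vehicle-treated controls. Brief 3% isoflurane anaesthesia during procedures.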

[5] = biological target: Protein smoothened (Mus musculus, UniProt P56726); assay: Antagonist activity at Smo in mouse Shh-Light 2 cells assessed as inhibition of Shh-induced Gli1-reporter activity after 2 days by dual-luciferase reporter gene method; assay type: functional, cell-based, Shh Light II
Protein smoothened, sequence (P56726 whole entry): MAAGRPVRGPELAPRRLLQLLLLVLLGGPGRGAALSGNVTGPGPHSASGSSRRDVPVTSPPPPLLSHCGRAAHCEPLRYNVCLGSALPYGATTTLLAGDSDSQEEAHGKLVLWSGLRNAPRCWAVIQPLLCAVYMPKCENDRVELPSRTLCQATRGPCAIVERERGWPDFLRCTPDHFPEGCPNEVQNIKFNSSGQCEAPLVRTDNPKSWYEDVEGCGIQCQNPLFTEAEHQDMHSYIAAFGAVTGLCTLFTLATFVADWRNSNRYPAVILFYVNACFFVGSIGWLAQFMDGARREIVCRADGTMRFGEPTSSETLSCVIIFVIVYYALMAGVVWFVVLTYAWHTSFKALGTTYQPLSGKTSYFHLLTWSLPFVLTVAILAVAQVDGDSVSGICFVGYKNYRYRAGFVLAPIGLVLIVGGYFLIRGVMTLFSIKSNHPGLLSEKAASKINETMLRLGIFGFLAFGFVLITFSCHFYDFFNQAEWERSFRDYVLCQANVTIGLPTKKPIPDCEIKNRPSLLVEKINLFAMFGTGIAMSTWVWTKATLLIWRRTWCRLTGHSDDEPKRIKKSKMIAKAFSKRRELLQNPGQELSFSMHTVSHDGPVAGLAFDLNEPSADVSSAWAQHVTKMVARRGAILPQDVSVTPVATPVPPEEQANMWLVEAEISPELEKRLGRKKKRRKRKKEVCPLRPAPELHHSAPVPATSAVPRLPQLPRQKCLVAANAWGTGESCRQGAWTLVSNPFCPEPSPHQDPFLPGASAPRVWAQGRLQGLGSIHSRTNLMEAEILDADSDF
Procedure, shortened: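 Shh-LIGHT2 cells (clonal NIH3T3 line with stably integrated Gli-dependent firefly luciferase and constitutive Renilla luciferase) stimulated with purified Sonic Hedgehog at 50 ng/mL, with compound at increasing concentrations. Dual-luciferase read-out. Mean ± SEM.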

| pIC50 [5] | SMILES | pIC50 [1] | inhibition [2] | inhibition [3] | inhibition [4] |
| --- | --- | --- | --- | --- | --- |
|  | CS(=O)(=O)c1ccc(C(=O)Nc2ccc(Cl)c(-c3ccccn3)c2)c(Cl)c1 [VISMODEGIB] | 7.79 |  |  |  |
|  | CC1=C2C[C@H]3[C@@H](CC=C4C[C@@H](O)CC[C@@]43C)[C@@H]2CC[C@]12O[C@@H]1C[C@H](C)CN[C@H]1[C@H]2C [CYCLOPAMINE] | 6.38 | Active | inactive |  |
|  | CCN(C)Cc1ccc(N2CCC(NC(=O)c3cccc(-c4cccnc4)c3)CC2)nc1 |  | Active |  |  |
| 8.59 | O=C(NC1CCN(Cc2ccc(N3CCC(NC(=O)c4cccc(-c5cccnc5)c4)CC3)nc2)CC1)c1cccc(-c2cccnc2)c1 | 7.78 |  | inactive | Active |
